The record followed here is ChEMBL document CHEMBL3045637, “Highly variable insect control efficacy of Tephrosia vogelii chemotypes” (2012).

Converted amounts (≈) assume the structure as drawn. The source made the active and inactive calls. The rule behind the calls is not given here.

For assay [1], the system named is Callosobruchus maculatus. In words: Insecticidal activity against adult Callosobruchus maculatus assessed mean survival fraction ratio at 10 ppm measured 72 hr post dose (reference value: 4.4 +/- 0.31 mean survival fraction). Type of assay: functional.
Assay [2] relates to Callosobruchus maculatus. Description: Insecticidal activity against adult Callosobruchus maculatus assessed mean survival fraction ratio at 100 ppm measured 72 hr post dose (reference value: 4.4 +/- 0.31 mean survival fraction). Type of assay: functional.
In assay [3] the test system is Callosobruchus maculatus. Description: Insecticidal activity against adult Callosobruchus maculatus assessed mean survival fraction ratio at 500 ppm measured 72 hr post dose (reference value: 4.4 +/- 0.31 mean survival fraction). Type of assay: functional.
In assay [4] the test system is Callosobruchus maculatus. In words: Insecticidal activity against adult Callosobruchus maculatus assessed reduction mean survival fraction measured 72 hr post dose (reference value: 4.4 +/- 0.31 mean survival fraction). The class given is functional.
Assay [5] has as its system Callosobruchus maculatus. In words: Inhibition of oviposition in adult Callosobruchus maculatus grown on compound pre-treated cowpea seeds assessed as reduction in number of eggs at 10 to 500 ppm measured after 72 hr. Type of assay: functional, organism-based. The gist of the method: (§1)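 Compounds in acetone at 500, 100 and 10 ppm were coated onto cowpea seed by rotary evaporation (5 mL per 25 g) and air-dried 1 h. 5 g of treated seed went in a vial with 5 mated females, 2–3 days old, 5 replicates per treatment. Females were removed at 72 h and eggs counted. F1 emergence was counted from day 25 over two weeks. Means compared by ANOVA with SNK or LSD.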

Assay [6] relates to Callosobruchus maculatus. In words: Inhibition of F1 generation emergence in adult Callosobruchus maculatus grown on compound pre-treated cowpea seeds assessed as reduction in adult emergence at 10 to 500 ppm measured over 2 weeks from start of F1 emergence. The class given is functional, organism-based. The gist of the method: as §1

For `COc1cc2c(c3c1C(=O)C[C@@H](c1ccccc1)O3)C=CC(C)(C)O2` [OBOVATIN 5-METHYL ETHER], the values for the Ratio with Callosobruchus maculatus [1], with Callosobruchus maculatus [2] and with Callosobruchus maculatus [3] were 3.8, 4.2 and 4.2, respectively.
As usually defined, the LC50 is the concentration that kills 50% of the test population. Read a high LC50 as a less lethal substance. Turning to `COc1cc2c(cc1OC)[C@]1(O)C(=O)c3ccc4c(c3O[C@@H]1CO2)C1C(O4)C1(C)C` (some centres undefined) [SARCOLOBINE], the Ratio in the assay on Callosobruchus maculatus [1] came out at 2; in the assay with Callosobruchus maculatus [2] it was 1.4; in the assay on Callosobruchus maculatus [3], 0.6. Moreover, the LC50 in the assay with Callosobruchus maculatus [4] was < 10 µg/mL.
The corresponding values for `COc1cc2c(cc1OC)[C@@H]1C(=O)c3c(O)cc4c(c3O[C@@H]1CO2)C=CC(C)(C)O4` [TOXICAROL] are 2.2, 2.2, 2.2 and < 10 µg/mL.
For the compound `COc1cc2c(cc1OC)[C@@H]1C(=O)c3ccc4c(c3O[C@@H]1CO2)C=CC(C)(C)O4` [DEGUELIN], the inhibition result with Callosobruchus maculatus [5] and with Callosobruchus maculatus [6] was “Active” in each case. For the same compound, the Ratio amounted to 2.6 in the assay with Callosobruchus maculatus [1], 1.4 in the assay with Callosobruchus maculatus [2] and 0.9 in the assay with Callosobruchus maculatus [3]. Besides, in the assay with Callosobruchus maculatus [4], the LC50 was < 10 µg/mL.
For the compound `C=C(C)[C@H]1Cc2c(ccc3c2O[C@@H]2COc4cc(OC)c(OC)cc4[C@@H]2C3=O)O1` [ROTENONE], the inhibition result in the assay with Callosobruchus maculatus [5] and with Callosobruchus maculatus [6] was “Active” throughout. In addition, the values for the Ratio in the assay with Callosobruchus maculatus [1], with Callosobruchus maculatus [2] and with Callosobruchus maculatus [3] were 1, 0.7 and 0.4, respectively. Also, in the assay with Callosobruchus maculatus [4], the LC50 was < 10 µg/mL.
Consider `COc1cc2c(cc1OC)[C@]1(O)C(=O)c3ccc4c(c3O[C@@H]1CO2)C=CC(C)(C)O4` [TEPHROSIN], for which the inhibition entry in the assay with Callosobruchus maculatus [5] and in the assay with Callosobruchus maculatus [6] was “Active” each time. For the same compound, the Ratio is on record as 2.9 in the assay on Callosobruchus maculatus [1], 2.3 with Callosobruchus maculatus [2] and 1.8 in the assay on Callosobruchus maculatus [3]. For the same compound, the LC50 with Callosobruchus maculatus [4] worked out at 200 µg/mL (≈ 487 µM).
